Assay outcomes from PubChem.
Hits are enriched below; roughly 2.5% of the tested compounds scored in any of these assays.
JMJD2C inh = blocks human GASC-1 demethylase activity; inhibition, % at 2.35 µM; GST-JMJD2C(1-420) H3K9me3 demethylation, DELFIA europium; AID 2099; Q9H3R0; hit rate 0.069% among 330,000;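 active = more than half of a compound's replicate wells show inhibition beyond 50%, single wells judged on their own value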;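 also: signal counts dimethyl H3K9 product captured on neutravidin plate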
NR2E3 ag-1 = agonists of human nuclear receptor NR2E3. Q9Y5X4. GST-NR2E3/biotin-RetCOR TR-FRET, 1536-well. inhibition of corepressor binding, % at 4.78 µM. hit rate 0.12% among 320,000. AID 2300;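 active = percent inhibition above the cutoff of mean plus 3 SD of all tested compounds, set per screening campaign, cut at about 20% in these data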
Target sequence (Q9Y5X4 whole entry, looked up): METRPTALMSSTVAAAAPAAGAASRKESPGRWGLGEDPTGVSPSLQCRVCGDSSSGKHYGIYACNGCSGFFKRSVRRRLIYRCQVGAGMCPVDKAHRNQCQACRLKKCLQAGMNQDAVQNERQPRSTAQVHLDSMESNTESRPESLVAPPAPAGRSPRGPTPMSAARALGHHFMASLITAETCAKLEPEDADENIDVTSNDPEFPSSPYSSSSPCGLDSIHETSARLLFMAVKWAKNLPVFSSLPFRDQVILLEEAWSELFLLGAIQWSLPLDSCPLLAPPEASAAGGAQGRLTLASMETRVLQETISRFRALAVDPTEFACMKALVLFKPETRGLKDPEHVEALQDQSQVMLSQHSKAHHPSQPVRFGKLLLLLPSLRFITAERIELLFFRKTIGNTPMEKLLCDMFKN
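System: GST-tagged NR2E3 plus biotinylated RetCOR corepressor; Buffer or medium: pH 7.5 Tris-based buffer; Probe or stimulus: RetCOR corepressor, biotinylated, 7 nM; Doses: compound at 4.8 µM, single dose; Schedule: 5 h incubation at 4 °C; Technique: time-resolved FRET; Evaluation: percent inhibition of TR-FRET ratio; Replication: one well per compound, singlicate testing.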
ADAM10 inh = inhibitors of human ADAM10; O14672; recombinant ADAM10, EDANS/DABCYL FRET peptide cleavage, 3 h; inhibition, % at 7 µM; hit rate 0.62% among 370,000; AID 720582;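 active = inhibition above a per-campaign cutoff equal to the mean of compounds falling between control-based bounds plus 3 SD, cut at about 20% in these data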
ADAM17 inh = inhibits human ADAM17 | P78536 | recombinant ADAM17, EDANS/DABCYL FRET peptide cleavage | inhibition, % at 6.95 µM | hit rate 0.83% among 370,000 | AID 720648;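 active = inhibition above the mean of compounds lying between control limits plus 3 SD, set per campaign, cut at about 8.5% in these data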
proKLK7 act = proKLK7 (human) activation, primary screen | P49862 | purified proKLK7, EDANS-DABCYL substrate fluorescence; 100% is mature enzyme control, 0% vehicle | activation, % at 7 µM | hit rate 0.9% among 370,000 | AID 652039;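 active = activation above the mean of all tested compounds plus 3 SD, computed per campaign excluding outliers beyond control limits, cut at about 13% in these data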
Target sequence (P49862 whole entry, looked up): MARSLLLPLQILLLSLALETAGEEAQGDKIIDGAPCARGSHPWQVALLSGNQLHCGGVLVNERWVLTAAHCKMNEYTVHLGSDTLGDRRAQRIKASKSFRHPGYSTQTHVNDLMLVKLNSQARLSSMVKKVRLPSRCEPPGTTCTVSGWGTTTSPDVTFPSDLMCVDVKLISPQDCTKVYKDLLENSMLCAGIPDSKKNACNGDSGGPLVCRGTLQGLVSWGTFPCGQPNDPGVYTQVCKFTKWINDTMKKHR
NR2E3 ag-2 = activates human NR2E3 receptor; Q9Y5X4; CHO-S Gal4-NCOR/VP16-NR2E3 two-hybrid, luciferase; inhibition of corepressor binding, % at 3.98 µM; hit rate 0.35% among 360,000;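 active = inhibition above the mean of all tested compounds plus 3 SD, cut at about 70% in these data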;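 also: higher means lower luciferase signal from less NR2E3 corepressor binding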
KLK7 act conf = proKLK7 activation, confirmation. hit rate 68% among 3,200. purified proKLK7, EDANS-DABCYL substrate fluorescence; scaled: vehicle 0, mature enzyme 100. activation, % at 7 µM. shares compounds with proKLK7 act. AID 686949;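 active = activation, as change over the incubation, above the mean of all tested compounds plus 3 SD, cut at about 13% in these data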
EDANS interfere = counter-screen for kallikrein-7 activators: EDANS-DABCYL optical interference; shares compounds with proKLK7 act; activation, % at 7 µM; hit rate 80% among 3,200; EDANS-DABCYL substrate fluorescence interference, no enzyme, 4 h; solvent 0%, active enzyme control 100%;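 active = activation above the all-compound mean plus 3 SD, ignoring values outside control-based bounds, cut at about 4.8% in these data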;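 also: value is the 4 h activation minus the activation read at time zero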
K7 EDANS ctr = counter-screen for kallikrein-7 activators: EDANS-DABCYL interference, dose response | shares compounds with proKLK7 act | EDANS-DABCYL peptide fluorescence interference, no enzyme | EC50, µM | hit rate 20% among 250 | AID 720493;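 active = compounds that raise the fluorescence signal in this interference counterscreen, with EC50 at or below 10 µM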;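 also: intact quenched peptide substrate alone read at 355 nm excitation and 520 nm emission; signal is fluorescence gain from T0 to T4 after four hours at room temperature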
Hits are given with their value; 0 = inactive; ? = inconclusive; - = no result given.

SMILES	JMJD2C inh	NR2E3 ag-1	ADAM10 inh	ADAM17 inh	proKLK7 act	NR2E3 ag-2	KLK7 act conf	EDANS interfere	others
c1ccc2[nH]c3cc4ncnc4cc3nc2c1	0	0	0	0	0	0	-	-
COc1ccc(OC)c(N=c2oc3cc(O)ccc3cc2C(N)=O)c1	?	0	0	0	14	0	0	15
Cc1ccc2nc(-c3ccc(SCC(=O)O)nc3)[nH]c2c1	0	0	0	0	16	0	23	27
COc1ccc(-c2cc(C(=O)OCC(=O)N3CCCC3)c3ccccc3n2)cc1	0	0	0	0	16.9	0	0	0
O=C(O)C(Cc1ccnc2ccccc12)=NO	-	-	0	0	0	0	-	-
COc1ccc(CCNC(=O)COC(=O)c2ccccc2NCCO)cc1OC	0	0	0	0	19	0	26	34
Oc1ccccc1-c1nc(NCc2ccco2)c2ccccc2n1	0	0	0	0	13	0	0	13
COc1ccc(C2=NS(=O)(=O)N(C)C(C(=O)NC3CCCCC3)=C2)cc1OC	0	0	0	0	13	0	0	0
Cc1ccc(N(C(=O)c2csnn2)C(C(=O)NC2CCCCC2)c2cccnc2)cc1C (stereo unspecified)	0	0	0	0	0	0	-	-
CC(=O)NC1CCCc2c1cnn2-c1ccc(C(C)(C)C)cc1 (stereo unspecified)	0	0	0	0	0	0	-	-
CN=C1S/C(=C/c2cc(C)n(-c3cc(C)ccc3OC)c2C)C(=O)N1C	-	-	0	0	-	-	-	-
CCOc1cnn(-c2cc(Oc3ccc(C)cc3)ncn2)c(=O)c1Cl	0	0	0	0	0	0	-	-
O=C(Nc1ncc2c(n1)-c1ccccc1OC2)c1ccccc1Cl	0	0	0	0	16	0	0	0
CCOc1ccc(C(=O)NN2CCOCC2)cc1	0	0	0	0	0	0	-	-
CCN1c2ccccc2-c2nc3ccccc3n2C1c1ccccn1 (stereo unspecified)	0	0	0	0	21.1	0	28.5	0	K7 EDANS ctr=0
COc1ccc(OC)c(/C=N/NC(=O)c2cc[n+](Cc3ccccc3)cc2)c1	0	0	0	0	45.3	0	79.3	81.1
CCC[C@H]1[C@@H](NC(=O)Nc2ccc3c(c2)OCO3)CC[C@@]23CCCN2C(=O)CCC[C@@H]13	-	-	0	0	-	-	-	-
Cc1ccccc1-c1ccc(=O)n(CC(=O)Nc2ccc(C(=O)N3CCCC3)cc2)n1	0	0	0	0	0	0	-	-
COc1cccc2sc3cc(NCc4ccc(C)o4)ccc3c(=O)c12	0	-	0	0	43	0	38	39
CCN(CC)CCN(C(=O)/C=C/c1cccs1)c1nc2ccc(F)cc2s1	0	0	0	0	0	0	-	-
COc1cc(OC)c(-n2cc(-c3ccc(OC)c(OC)c3)[nH]c2=S)cc1Cl	0	-	0	0	0	0	-	-
CNC(=O)C(C)N1c2cccc3cccc(c23)S1(=O)=O (stereo unspecified)	0	-	0	0	15	0	0	13
N#Cc1cc(C(=O)c2ccccc2O)cn(-c2nccs2)c1=O	0	0	0	0	13	0	25	23
O=C(N[C@@H](Cc1cccnc1)C(=O)N1CCC[C@H]1C(=O)NCCc1ccccc1Cl)c1ccc(Cl)cc1Cl	-	-	0	0	0	-	-	-
CCCCNC(=O)CC1S/C(=N/N=C/c2ccc(OC)cc2)NC1=O (stereo unspecified)	0	0	0	0	0	0	-	-
SMILES	JMJD2C inh	NR2E3 ag-1	ADAM10 inh	ADAM17 inh	proKLK7 act	NR2E3 ag-2	KLK7 act conf	EDANS interfere	others
O=C(c1cc(-c2ccco2)nc2ccccc12)N1CCN(Cc2ccccc2)CC1	0	0	0	0	0	0	-	-
COc1ccc(OC)c(/C=N/N2CCN(c3ccc(Cl)cc3)CC2)c1	0	0	0	0	0	0	-	-
Cc1ccc2[nH]c(=O)c3cc(C(=O)NCCN4CCN(C)CC4)sc3c2c1	0	0	0	0	16.5	0	0	0
O=C1/C(=C/c2ccco2)Oc2c1ccc(O)c2CN1CCCCC1	0	0	0	0	14	0	67	73
CN(CCCN1CCOCC1)C(=O)c1cc(COc2cccc(C(F)(F)F)c2)on1	0	0	0	0	0	0	-	-
CC(=O)c1cc2c(s1)-c1cc(F)ccc1OC2	0	0	0	0	71	0	69	74
CC1(C)CC(=O)C2=C(C1)OC(N)=C(C#N)C2c1ccccc1 (stereo unspecified)	0	0	0	0	0	0	-	-
Cc1ccc2cc3cc(C(=O)NCCCN4CCCCCC4)oc3nc2c1	0	0	0	0	17.6	0	0	11.1
CCn1c(=O)c2cc(C(=O)N3CCN(C)CC3)sc2c2ccccc21	0	0	0	0	28	0	0	8.0
CC(OC(=O)c1ccc(NS(=O)(=O)c2ccc3[nH]c(=O)[nH]c3c2)cc1)C(=O)Nc1ccc(Cl)cc1 (stereo unspecified)	0	0	0	0	0	0	-	-
COc1ccc(NS(=O)(=O)c2ccc3c(c2)NC(=O)CO3)c(OC)c1	0	0	0	0	0	0	-	-
Cc1cc(-c2nc3ncccc3o2)ccc1N	0	0	0	0	40	0	67	67
CCCNC(=O)OC1CC2CC1[C@H]1CCCCN1C2=O (stereo partly specified)	-	-	0	0	45	0	0	0
COc1cc(/C=N/N=C/c2c[nH]c(=O)c(C#N)c2Nc2ccccc2)ccc1O	?	0	-	-	-	-	-	-
O=c1[nH]c2cc3c(cc2cc1CN(Cc1nnnn1C1CCCC1)C1CCCC1)OCCO3	0	0	0	0	29	0	0	0
CC[C@H](CCCc1ccc(F)cc1)CN(Cc1ccc(OC)cc1)S(=O)(=O)c1ccc(C)cc1	-	-	0	0	0	-	-	-
CN(C)S(=O)(=O)c1ccc(C(=O)Nc2nc(-c3cccs3)cs2)cc1	0	0	0	0	47	0	27	129
CCOc1ccccc1C1C2=C(COC2=O)Nc2cc3c(cc21)OCO3 (stereo unspecified)	0	0	0	0	16	0	0	0
CCc1ccc(NC(=O)Cn2nc(C(=O)O)c3ccccc3c2=O)cc1	0	0	0	0	0	0	-	-
CC(OC(=O)c1ccccc1NCCO)C(=O)NCC(=O)Nc1ccc(F)c(F)c1F (stereo unspecified)	0	0	0	0	25.3	0	82.7	73.7
Cc1ccc2occ(/C=N/NC(=O)c3ccc(O)cc3)c(=O)c2c1	0	-	0	0	22.5	0	52.9	51.0
